Test results reported in ChEMBL document CHEMBL3808334, “Synthesis and in vitro evaluation of novel triazine analogues as anticancer agents and their interaction studies with bovine serum albumin” (Eur J Med Chem, 2016).

Assays:
[1] = system: U-251; assay: Growth inhibition of human U251 cells assessed as cell growth at 10^-8 M incubated for 48 hrs by sulforhodamine B assay; type: functional; details: U-251, 48 h, read-out: Activity
[2] = system: EKVX; assay: Growth inhibition of human EKVX cells assessed as cell growth at 10^-6 M incubated for 48 hrs by sulforhodamine B assay; type: functional; details: read-out: Activity
Outline: (§1)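 Cells seeded at 5,000–40,000/well according to doubling time and preincubated 24 h at 37 °C, 5% CO2. Time-zero plates were TCA-fixed. DMSO concentrate was diluted in medium with 50 µg/ml gentamicin to give five concentrations (10-fold or ½ log steps), then exposed 48 h. Cells were TCA-fixed, stained with 0.4% SRB and read at 515 nm. Percent growth was taken against time-zero and control; GI50, TGI and LC50 derived.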

[3] = Growth inhibition of human HCT15 cells assessed as cell growth at 10 uM incubated for 48 hrs by sulforhodamine B assay; type: functional; details: HCT-15, 48 h, read-out: Activity
Outline: (§2)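 Primary screen at one dose (10 µM) across 60 human cancer cell lines. Readout was growth percent relative to untreated control and time-zero.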

[4] = system: CCRF-CEM; assay: Growth inhibition of human CCRF-CEM cells assessed as cell growth at 10^-5 M incubated for 48 hrs by sulforhodamine B assay; type: functional; details: read-out: Activity
Outline: (§3)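 Leukemia line in the five-dose format: five concentrations from 10-fold or ½-log serial dilutions. Plated at 5,000–40,000 cells per well, preincubated 24 h, then compound added for 48 h at 37 °C, 5% CO₂. Sulforhodamine B absorbance read at 515 nm. Growth is computed against time-zero (Tz) and control (C) readings; GI₅₀ is where [(Ti−Tz)/(C−Tz)]×100 = 50.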

[5] = system: T47D; assay: Growth inhibition of human T47D cells assessed as cell growth at 10^-8 M incubated for 48 hrs by sulforhodamine B assay; type: functional; details: read-out: Activity
[6] = Growth inhibition of human HCT116 cells assessed as cell growth at 10 uM incubated for 48 hrs by sulforhodamine B assay; type: functional; details: HCT-116, 48 h, read-out: Activity; outline: as §2
[7] = system: M14; assay: Growth inhibition of human M14 cells assessed as cell growth at 10^-6 M incubated for 48 hrs by sulforhodamine B assay; type: functional; details: M14, 48 h, read-out: Activity
[8] = Growth inhibition of human HCT15 cells assessed as cell growth at 10^-5 M incubated for 48 hrs by sulforhodamine B assay; type: functional; details: HCT-15, 48 h, read-out: Activity; outline: as §1
[9] = system: M14; assay: Growth inhibition of human M14 cells assessed as cell growth at 10 uM incubated for 48 hrs by sulforhodamine B assay; type: functional; details: M14, 48 h, read-out: Activity
[10] = Growth inhibition of human Caki1 cells incubated for 48 hrs by sulforhodamine B assay; type: functional; details: CAKI-1, 48 h; outline: as §1
[11] = Growth inhibition of human OVCAR5 cells assessed as cell growth at 10^-8 M incubated for 48 hrs by sulforhodamine B assay; type: functional; details: OVCAR-5, 48 h, read-out: Activity
[12] = system: NCI-H23; assay: Growth inhibition of human NCI-H23 cells assessed as cell growth at 10^-8 M incubated for 48 hrs by sulforhodamine B assay; type: functional; details: NCI-H23, 48 h, read-out: Activity
[13] = target: Albumin (Bos taurus, UniProt P02769); assay: Binding affinity to bovine serum albumin assessed as binding constant in emission spectra by Benesie-Hildebrand plot analysis; type: ADME; details: cattle, isolated protein
Outline: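 BSA, 10 µM, in 0.1 M phosphate buffer pH 7.4, titrated with compound (0–20 µM per the figure; diluted from 10⁻³ mol L⁻¹ DMSO stocks). Run at 300 K in a 1 cm quartz cell. UV spectra taken 200–800 nm after 5 min equilibration; fluorescence excited at 280 nm, emission 351 nm, slit 10 nm. K is the intercept/slope ratio of a linear fit of 1/(A₀−A) or 1/(F₀−F) vs 1/[compound].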

[14] = Growth inhibition of human HL-60(TB) cells assessed as cell growth at 10^-8 M incubated for 48 hrs by sulforhodamine B assay; type: functional; details: HL-60, 48 h, read-out: Activity
Outline: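 Cells plated at 5,000–40,000/well according to doubling time and preincubated 24 h at 37 °C, 5% CO₂, with time-zero plates TCA-fixed. Drugs were kept as DMSO concentrates at 400× the top concentration and diluted in medium with 50 µg/ml gentamicin. Five 10-fold or ½-log dilutions were run for 48 h, followed by SRB staining and A515. Percent growth = (Ti−Tz)/(C−Tz)×100, or (Ti−Tz)/Tz×100 when Ti<Tz.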

[15] = Growth inhibition of human SF295 cells assessed as cell growth at 10 uM incubated for 48 hrs by sulforhodamine B assay; type: functional; details: SF-295, 48 h, read-out: Activity
[16] = Growth inhibition of human HCC2998 cells assessed as cell growth at 10^-5 M incubated for 48 hrs by sulforhodamine B assay; type: functional; details: HCC 2998, 48 h, read-out: Activity; outline: as §1
[17] = system: NCI-H522; assay: Growth inhibition of human NCI-H522 cells incubated for 48 hrs by sulforhodamine B assay; type: functional; details: NCI-H522, 48 h
Outline: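 Cells were plated at 5,000–40,000 per well according to doubling time and preincubated 24 h at 37 °C in 5% CO2; time-zero plates were then TCA-fixed. Five concentrations (10-fold or ½-log dilutions, DMSO stock) were incubated 48 h. Cells were TCA-fixed, stained with 0.4% SRB and read at 515 nm. GI50 was taken where [(Ti−Tz)/(C−Tz)]×100 = 50.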

[18] = system: CCRF-CEM; assay: Growth inhibition of human CCRF-CEM cells incubated for 48 hrs by sulforhodamine B assay; type: functional; outline: as §3
[19] = Growth inhibition of human OVCAR8 cells assessed as cell growth at 10^-5 M incubated for 48 hrs by sulforhodamine B assay; type: functional; details: OVCAR-8, 48 h, read-out: Activity
[20] = system: A549; assay: Growth inhibition of human A549/ATCC cells assessed as cell growth at 10^-6 M incubated for 48 hrs by sulforhodamine B assay; type: functional; details: A549, 48 h, read-out: Activity
Outline: (§4)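 Five-dose assay: five concentrations from 10-fold or ½-log serial dilutions. Cells are plated at 5,000–40,000 per well according to doubling time, grown 24 h, then exposed 48 h at 37 °C, 5% CO₂. Fixed with cold 50% TCA (final addition) for 60 min at 4 °C and stained with 0.4% SRB in 1% acetic acid. Bound dye is solubilized in 10 mM Tris base and read at 515 nm. GI₅₀ is where [(Ti−Tz)/(C−Tz)]×100 = 50, with a time-zero plate as Tz.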

[21] = system: ACHN; assay: Growth inhibition of human ACHN cells assessed as cell growth at 10^-4 M incubated for 48 hrs by sulforhodamine B assay; type: functional; details: read-out: Activity; outline: as §4
[22] = read-out: pLC50 (the source's name) (converted)
[23] = read-out: LC50 (the source's name)

Albumin, sequence (P02769 whole entry): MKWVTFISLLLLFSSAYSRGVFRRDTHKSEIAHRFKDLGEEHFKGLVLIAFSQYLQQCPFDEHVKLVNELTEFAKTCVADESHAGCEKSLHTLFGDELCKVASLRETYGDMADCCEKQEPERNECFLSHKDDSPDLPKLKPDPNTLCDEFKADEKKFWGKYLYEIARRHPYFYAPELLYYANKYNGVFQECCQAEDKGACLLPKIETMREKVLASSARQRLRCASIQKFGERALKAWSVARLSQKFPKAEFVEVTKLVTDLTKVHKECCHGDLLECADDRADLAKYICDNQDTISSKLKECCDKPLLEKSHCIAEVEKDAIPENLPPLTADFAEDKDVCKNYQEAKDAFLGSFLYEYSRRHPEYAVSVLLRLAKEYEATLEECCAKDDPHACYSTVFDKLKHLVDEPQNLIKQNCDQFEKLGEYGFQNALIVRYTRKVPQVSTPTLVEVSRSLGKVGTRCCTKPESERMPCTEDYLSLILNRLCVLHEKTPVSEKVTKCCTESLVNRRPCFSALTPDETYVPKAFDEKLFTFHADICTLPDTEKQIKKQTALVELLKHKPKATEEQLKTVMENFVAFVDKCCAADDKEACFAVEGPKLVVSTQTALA

Row | SMILES | growth at 0.01 µM [1] | growth at 1 µM [2] | growth at 10 µM [3] | growth at 10 µM [4] | growth at 0.01 µM [5] | growth at 10 µM [6] | growth at 1 µM [7] | growth at 10 µM [8] | growth at 10 µM [9] | GI50 ([10]; read-out: GI50) | TGI ([10]; read-out: TGI) | GI50 ([10]; read-out: pGI50 (converted)) | TGI ([10]; read-out: pTGI (converted)) | growth at 0.01 µM [11] | growth at 0.01 µM [12] | K [13] | growth at 0.01 µM [14] | growth at 10 µM [15] | growth at 10 µM [16] | GI50 ([17]; read-out: GI50) | also measured
1 | Fc1ccc(-c2nc(Nc3ccc(-c4nc5ccccc5[nH]4)cc3)nc(N3CCOCC3)n2)cc1 | 101% | 83% | -62.2% | 7% | 101% | 4.8% | 95% | -35% | -7.64% | 1980 nM | 5.02 µM | 2000 nM | 5.01 µM | 93% | 94% | 7.9 ×10⁴ /M | 92% | -63.5% | 4% | 2360 nM | LC50 [10]: > 100 µM; CC50 [10, 22]: > 100 µM; CC50 [17, 23]: > 100 µM; TGI ([17]; read-out: TGI): 5.85 µM; GI50 ([17]; read-out: pGI50 (converted)): 2340 nM; CC50 [17, 22]: > 100 µM; TGI ([17]; read-out: pTGI (converted)): 5.89 µM; GI50 ([18]; read-out: GI50): 3.11 µM; CC50 [18, 23]: > 100 µM; TGI ([18]; read-out: TGI): > 100 µM; GI50 ([18]; read-out: pGI50 (converted)): 3.09 µM; CC50 [18, 22]: > 100 µM; TGI ([18]; read-out: pTGI (converted)): > 100 µM; growth at 10 µM [19]: 2%; growth at 1 µM [20]: 99%; growth at 100 µM [21]: 3%
2 | c1ccc2[nH]c(-c3ccc(Nc4nc(N5CCCCC5)nc(N5CCOCC5)n4)cc3)nc2c1 | 99% | 84% | -33.9% | 3% | 93% | 9.65% | 93% | -49% | -24.5% | 1810 nM | 4.08 µM | 1820 nM | 4.07 µM | 101% | 98% | 5.7 ×10⁴ /M | 98% | -51.4% | 9% | 2360 nM | CC50 [17, 23]: > 100 µM; TGI ([17]; read-out: TGI): 6.22 µM; GI50 ([17]; read-out: pGI50 (converted)): 2340 nM; CC50 [17, 22]: > 100 µM; TGI ([17]; read-out: pTGI (converted)): 6.17 µM; GI50 ([18]; read-out: GI50): 3.25 µM; CC50 [18, 23]: > 100 µM; TGI ([18]; read-out: TGI): > 100 µM; GI50 ([18]; read-out: pGI50 (converted)): 3.24 µM; CC50 [18, 22]: > 100 µM; TGI ([18]; read-out: pTGI (converted)): > 100 µM; growth at 10 µM [19]: 9%; growth at 1 µM [20]: 101%; growth at 100 µM [21]: 1%
